Test results taken from the M2OR odorant receptor database.
Residue numbers refer to the chain shown, from its start.

Tests used:
Conditions in all cases: stereoisomer not certain
[1] = biological target: T1, OR2B3 (Homo sapiens) (UniProt O76000)
T1 sequence (whole entry): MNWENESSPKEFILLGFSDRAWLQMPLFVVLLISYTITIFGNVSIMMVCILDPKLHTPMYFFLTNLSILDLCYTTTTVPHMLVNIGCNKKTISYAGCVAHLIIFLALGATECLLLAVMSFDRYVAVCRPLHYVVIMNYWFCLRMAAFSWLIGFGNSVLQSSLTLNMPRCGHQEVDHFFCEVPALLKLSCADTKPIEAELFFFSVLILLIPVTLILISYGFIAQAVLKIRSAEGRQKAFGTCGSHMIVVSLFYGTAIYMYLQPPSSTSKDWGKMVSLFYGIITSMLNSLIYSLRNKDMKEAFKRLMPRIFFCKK
Procedure, shortened: (§1)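 Transient luciferase assays in mammalian cell lines were common, though methods varied by source. The values come from published papers and their supplementary material, with extra details from the original authors when needed. Responsive refers to a measured signal the original authors judged statistically different from baseline, and non-responsive (inactive) to the remainder.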

[2] = biological target: T2, OR2B6 (Homo sapiens) (UniProt P58173)
T2 sequence (whole entry): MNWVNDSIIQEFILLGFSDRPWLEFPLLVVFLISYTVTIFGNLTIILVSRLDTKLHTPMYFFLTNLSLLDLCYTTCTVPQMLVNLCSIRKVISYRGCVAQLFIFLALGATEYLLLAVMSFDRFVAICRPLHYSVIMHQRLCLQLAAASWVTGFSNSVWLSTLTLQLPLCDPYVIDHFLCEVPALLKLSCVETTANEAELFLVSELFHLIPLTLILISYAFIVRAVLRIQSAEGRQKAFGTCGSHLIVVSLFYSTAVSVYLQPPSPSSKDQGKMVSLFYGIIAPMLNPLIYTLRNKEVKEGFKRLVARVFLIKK
Procedure, shortened: as §1

[3] = test system: T3, OR2BB
T3 sequence (whole entry): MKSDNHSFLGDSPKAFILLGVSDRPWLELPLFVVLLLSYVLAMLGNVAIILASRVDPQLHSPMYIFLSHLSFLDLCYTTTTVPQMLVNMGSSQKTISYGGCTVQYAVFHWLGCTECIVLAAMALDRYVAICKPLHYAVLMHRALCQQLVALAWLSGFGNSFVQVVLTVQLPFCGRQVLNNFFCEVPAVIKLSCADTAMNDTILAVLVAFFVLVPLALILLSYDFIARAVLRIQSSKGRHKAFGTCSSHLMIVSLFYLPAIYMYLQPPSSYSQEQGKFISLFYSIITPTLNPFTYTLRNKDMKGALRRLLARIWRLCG
Procedure, shortened: as §1

[4] = test system: T4, OR2BB; remark: listed apart in the source
T4 sequence (whole entry): T3 sequence (whole entry) with D223G
Procedure, shortened: as §1

[5] = biological target: T5, OR2C1 (Homo sapiens) (UniProt O95371)
T5 sequence (whole entry): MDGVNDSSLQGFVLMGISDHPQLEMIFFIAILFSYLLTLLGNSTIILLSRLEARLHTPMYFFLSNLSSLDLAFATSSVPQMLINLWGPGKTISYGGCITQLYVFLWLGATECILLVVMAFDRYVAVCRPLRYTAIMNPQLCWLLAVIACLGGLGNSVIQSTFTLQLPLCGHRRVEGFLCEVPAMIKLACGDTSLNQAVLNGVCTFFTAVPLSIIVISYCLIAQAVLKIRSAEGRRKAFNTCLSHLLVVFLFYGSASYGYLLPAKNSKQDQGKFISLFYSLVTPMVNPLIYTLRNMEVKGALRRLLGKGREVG
Procedure, shortened: as §1

[6] = test system: T6, OR2C1
T6 sequence (whole entry): T5 sequence (whole entry) with C149W
Procedure, shortened: as §1

[7] = test system: OR2BB; remark: listed apart in the source
Procedure, shortened: as §1
Target sequence in this assay (as listed by the source): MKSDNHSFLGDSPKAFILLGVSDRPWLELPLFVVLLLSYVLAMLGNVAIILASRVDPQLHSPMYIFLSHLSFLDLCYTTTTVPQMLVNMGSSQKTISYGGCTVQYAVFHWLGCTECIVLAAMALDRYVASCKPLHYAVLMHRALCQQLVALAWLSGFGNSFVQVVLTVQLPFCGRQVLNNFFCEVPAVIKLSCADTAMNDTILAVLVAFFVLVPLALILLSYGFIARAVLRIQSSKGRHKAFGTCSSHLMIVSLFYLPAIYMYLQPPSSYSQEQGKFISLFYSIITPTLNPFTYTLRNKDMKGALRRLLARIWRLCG

[8] = test system: OR2C1; remark: listed apart in the source
Procedure, shortened: as §1
Target sequence in this assay (as listed by the source): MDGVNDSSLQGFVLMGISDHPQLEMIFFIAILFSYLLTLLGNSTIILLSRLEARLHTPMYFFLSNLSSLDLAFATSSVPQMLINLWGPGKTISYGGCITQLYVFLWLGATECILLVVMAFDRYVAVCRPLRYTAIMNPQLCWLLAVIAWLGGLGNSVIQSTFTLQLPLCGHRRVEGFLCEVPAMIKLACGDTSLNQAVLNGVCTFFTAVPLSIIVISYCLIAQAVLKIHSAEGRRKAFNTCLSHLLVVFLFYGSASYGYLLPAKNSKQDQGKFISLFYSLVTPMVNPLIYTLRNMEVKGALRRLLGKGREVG

[9] = test system: OR2C1; remark: listed apart in the source
Procedure, shortened: as §1
Target sequence in this assay (as listed by the source): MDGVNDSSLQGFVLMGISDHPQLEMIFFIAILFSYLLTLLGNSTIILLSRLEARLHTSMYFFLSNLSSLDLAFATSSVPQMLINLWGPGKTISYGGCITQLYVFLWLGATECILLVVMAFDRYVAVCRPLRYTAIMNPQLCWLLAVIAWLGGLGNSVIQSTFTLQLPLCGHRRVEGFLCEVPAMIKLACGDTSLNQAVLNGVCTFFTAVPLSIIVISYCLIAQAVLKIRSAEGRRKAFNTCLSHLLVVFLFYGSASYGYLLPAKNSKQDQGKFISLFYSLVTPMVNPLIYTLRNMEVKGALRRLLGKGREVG
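Also: active if original authors judged signal statistically different from baseline.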

CCCCCC1COCCC1OC(C)=O (centres undefined)
odorant receptor agonist call [1]: inactive

CCOC(=O)CC1(C)OCCO1
odorant receptor agonist call [1]: inactive

CCC1OC(C)=C(O)C1=O (centres undefined)
odorant receptor agonist call [1]: inactive | odorant receptor agonist call [2]: inactive | odorant receptor agonist call [3]: inactive | odorant receptor agonist call [4]: inactive | odorant receptor agonist call [5]: inactive | odorant receptor agonist call [6]: inactive

CCCCC1CCC(=O)O1 (centres undefined)
odorant receptor agonist call [1]: inactive

CC(CC=O)c1ccc(C(C)(C)C)cc1 (centres undefined)
odorant receptor agonist call [1]: inactive

OCc1ccccc1
odorant receptor agonist call [1]: inactive

CCC=C(C)C(O)CCCCC (centres undefined)
odorant receptor agonist call [1]: inactive

CCCCCCCCC(OC(C)=O)OC(C)=O
odorant receptor agonist call [1]: inactive

CC(C)(C)C1CCCCC1OCCCCO (centres undefined)
odorant receptor agonist call [1]: inactive

CCCC(S)CCOC(C)=O (centres undefined)
odorant receptor agonist call [1]: inactive | odorant receptor agonist call [2]: inactive | odorant receptor agonist call [3]: inactive | odorant receptor agonist call [4]: inactive | odorant receptor agonist call [5]: inactive | odorant receptor agonist call [6]: inactive

CC=CC(=O)C1C(C)=CCCC1(C)C (centres undefined)
odorant receptor agonist call [1]: inactive

CC1CC(C)(c2ccccc2)CO1 (centres undefined)
odorant receptor agonist call [1]: inactive

CC(C)=CCCC(C)CC=O (centres undefined)
odorant receptor agonist call [1]: inactive

COc1ccc(C)cc1
odorant receptor agonist call [1]: inactive

CC(=O)C=CC1=C(C)CCCC1(C)C
odorant receptor agonist call [1]: active

CC1=C(O)C(=O)C(C)O1 (centres undefined)
odorant receptor agonist call [1]: inactive | odorant receptor agonist call [2]: inactive | odorant receptor agonist call [3]: inactive | odorant receptor agonist call [4]: inactive | odorant receptor agonist call [5]: inactive | odorant receptor agonist call [6]: inactive

C=CC(C)(CCC=C(C)C)OC(C)=O (centres undefined)
odorant receptor agonist call [1]: inactive

CC1=C(O)C(=O)OC1C (centres undefined)
odorant receptor agonist call [1]: inactive | odorant receptor agonist call [2]: inactive | odorant receptor agonist call [3]: inactive | odorant receptor agonist call [4]: inactive | odorant receptor agonist call [5]: inactive | odorant receptor agonist call [6]: inactive

Cc1ccc(C(C)C)cc1O
odorant receptor agonist call [1]: inactive

CC(C)CCCC(C)(C)O
odorant receptor agonist call [1]: inactive

CCC(=O)C=CC1C(C)=CCCC1(C)C (centres undefined)
odorant receptor agonist call [1]: inactive

CCCC(C)C(=O)OCC (centres undefined)
odorant receptor agonist call [1]: inactive

CC1=CCC2CC1C2(C)C (centres undefined)
odorant receptor agonist call [1]: inactive

Cc1occc(=O)c1OC(=O)C(C)C
odorant receptor agonist call [1]: inactive

CCc1ccc(CC(C)(C)C=O)cc1
odorant receptor agonist call [1]: inactive

CCCCCC1C(=O)CCC1CC(=O)OC (centres undefined)
odorant receptor agonist call [1]: inactive

COC1CC2CC1C1CC(C=O)CC21 (centres undefined)
odorant receptor agonist call [1]: inactive

C=CCOC(=O)COCCC(C)C
odorant receptor agonist call [1]: inactive

c1ccc2ncccc2c1
odorant receptor agonist call [7]: inactive

O=c1ccc2ccccc2o1
odorant receptor agonist call [7]: inactive

CCCCCCCCS
odorant receptor agonist call [8]: active | odorant receptor agonist call [6]: active | odorant receptor agonist call [9]: active

O=C([O-])C[SH2+]
odorant receptor agonist call [6]: active
